Source: ChEMBL document CHEMBL1123825, “Synthesis and activity profiles of new dermorphin-(1-4) peptide analogues” (J Med Chem, 1987)
Non-standard residues stand in square brackets, D forms with d. Residues, ends and D or L forms follow the SMILES beside them. ξ: configuration not given here. Met(O) = CS(=O)CC[C@H](N)C(=O)O; ξA = CC(N)C(=O)O; Sar = CNCC(=O)O

How the values were obtained:
Mus musculus [1] = assay: Relative potency was determined for the compound with respect to morphine activity (1) after icv administration; format: functional
[2] = target: Mu-type opioid receptor (Cavia porcellus) (UniProt P97266); assay: Relative potency with respect to morphine was evaluated for mu-receptor of guinea pig brain
Sequence of Mu-type opioid receptor (Cavia porcellus) (P97266 whole entry): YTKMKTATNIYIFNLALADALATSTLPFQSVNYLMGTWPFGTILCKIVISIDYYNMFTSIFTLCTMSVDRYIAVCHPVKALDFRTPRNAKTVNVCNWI

Mu-type opioid receptor = Mu-type opioid receptor (Cavia porcellus, UniProt P97266); assay: Evaluated for the inhibition of [3H]DAGO binding to mu-receptor of guinea pig brain
Sequence of Mu-type opioid receptor (P97266 whole entry): as above
Outline: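 Male guinea pig brain minus cerebellum, homogenized in 50 mM Tris (pH 7.4), preincubated 37 °C for 45 min; 18 mg tissue per tube. [3H]DAGO 0.6 nM, 40 min at 25 °C, then GF/B filtration. Nonspecific binding defined with […] bremazocine. Six or more concentrations, each in triplicate; IC50 by probit analysis.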

[3] = target: Kappa-type opioid receptor (Cavia porcellus, UniProt P41144); assay: Evaluated for the inhibition of [3H]EKC binding to Opioid receptor kappa 1 of guinea pig brain
Sequence of Kappa-type opioid receptor (P41144 whole entry): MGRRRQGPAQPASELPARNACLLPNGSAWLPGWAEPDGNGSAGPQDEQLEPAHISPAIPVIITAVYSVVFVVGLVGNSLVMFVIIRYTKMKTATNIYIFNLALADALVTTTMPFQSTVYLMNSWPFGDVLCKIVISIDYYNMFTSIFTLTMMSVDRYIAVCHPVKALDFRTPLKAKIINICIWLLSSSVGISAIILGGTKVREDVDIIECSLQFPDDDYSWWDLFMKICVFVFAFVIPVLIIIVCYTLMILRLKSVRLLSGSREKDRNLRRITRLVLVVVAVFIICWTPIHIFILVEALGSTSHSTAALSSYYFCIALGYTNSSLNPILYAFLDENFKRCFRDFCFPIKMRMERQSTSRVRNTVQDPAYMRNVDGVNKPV

Mus musculus [4] = assay: Relative potency was determined for the compound with respect to morphine activity (1) after subcutaneous administration; format: functional
Mus musculus [5] = assay: The compound was evaluated for the analgesic activity by tail-flick test after subcutaneous administration of compound in mouse; value ranges from 2.64-10.0; format: functional; details: sc
Mus musculus [6] = assay: The compound was evaluated for the analgesic activity by tail-flick test after icv administration of compound in mouse; value ranges from 27-40.8; format: functional
Mus musculus [7] = assay: The compound was evaluated for the analgesic activity by tail-flick test after subcutaneous administration of compound in mouse; value ranges from 0.48-1.51; format: functional; details: sc
Mus musculus [8] = assay: The compound was evaluated for the analgesic activity by tail-flick test after icv administration of compound in mouse; value ranges from […]-[…]; format: functional
Mus musculus [9] = assay: The compound was evaluated for the analgesic activity by tail-flick test after icv administration of compound in mouse; value ranges from 11.8-23; format: functional
Mus musculus [10] = assay: The compound was evaluated for the analgesic activity by tail-flick test after subcutaneous administration of compound in mouse; value ranges from 1.40-4.89; format: functional; details: sc
Mus musculus [11] = assay: The compound was evaluated for the analgesic activity by tail-flick test after icv administration of compound in mouse; value ranges from 2.8-12.6; format: functional
Mus musculus [12] = assay: The compound was evaluated for the analgesic activity by tail-flick test after subcutaneous administration of compound in mouse; value ranges from 0.28-0.80; format: functional; details: sc
Mus musculus [13] = assay: The compound was evaluated for the analgesic activity by tail-flick test after icv administration of compound in mouse; value ranges from 31-85; format: functional
Mus musculus [14] = assay: The compound was evaluated for the analgesic activity by tail-flick test after subcutaneous administration of compound in mouse; value ranges from 2.92-8.75; format: functional; details: sc
Mus musculus [15] = assay: The compound was evaluated for the analgesic activity by tail-flick test after icv administration of compound in mouse; value ranges from 6.6-27.1; format: functional
Outline: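 Swiss-Webster mice (23-25 g), tail immersed in 55 °C water, reaction time read before and at various times after icv dosing in saline (4 µL); 10 s cutoff. % analgesia = [(T − T0)/(10 − T0)] × 100. At least four doses, at least eight mice per dose; ED50 estimated at time of peak activity. Opioid specificity checked by naloxone pretreatment (0.5-1 mg/kg sc).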

Mus musculus [16] = assay: The compound was evaluated for the analgesic activity by tail-flick test after subcutaneous administration of compound in mouse; value ranges from 2.60-17.0; format: functional; details: sc
Mus musculus [17] = assay: The compound was evaluated for the analgesic activity by tail-flick test after icv administration of compound in mouse; value ranges from 5.5-16.3; format: functional
Mus musculus [18] = assay: The compound was evaluated for the analgesic activity by tail-flick test after icv administration of compound in mouse; value ranges from 12.6-41.7; format: functional
Mus musculus [19] = assay: The compound was evaluated for the analgesic activity by tail-flick test after subcutaneous administration in mouse; value ranges from 2.69-17.0; format: functional; details: sc
Mus musculus [20] = assay: The compound was evaluated for the analgesic activity by tail-flick test after subcutaneous administration of compound in mouse; value ranges from 0.54-0.83; format: functional; details: sc
Mus musculus [21] = assay: The compound was evaluated for the analgesic activity by tail-flick test after icv administration of compound in mouse; value ranges from 1.35-3.36; format: functional
Mus musculus [22] = assay: The compound was evaluated for the analgesic activity by tail-flick test after subcutaneous administration of compound in mouse; value ranges from 26.7-99.1; format: functional; details: sc
Mus musculus [23] = assay: The compound was evaluated for the analgesic activity by tail-flick test after icv administration of compound in mouse; value ranges from 46.4-120; format: functional
Mus musculus [24] = assay: The compound was evaluated for the analgesic activity by tail-flick test after icv administration of compound in mouse; value ranges from 14.8-58; format: functional
Mus musculus [25] = assay: The compound was evaluated for the analgesic activity by tail-flick test after subcutaneous administration of compound in mouse; value ranges from 3.48-14.95; format: functional; details: sc
Mus musculus [26] = assay: The compound was evaluated for the analgesic activity by tail-flick test after icv administration of compound in mouse; value ranges from 34-72; format: functional
Mus musculus [27] = assay: The compound was evaluated for the analgesic activity by tail-flick test after subcutaneous administration of compound in mouse; value ranges from 2.51-17.4; format: functional; details: sc
Mus musculus [28] = assay: The compound was evaluated for the analgesic activity by tail-flick test after icv administration of compound in mouse; value ranges from 0.51-9.7; format: functional
Mus musculus [29] = assay: The compound was evaluated for the analgesic activity by tail-flick test after subcutaneous administration of compound in mouse; value ranges from 0.31-1.09; format: functional; details: sc
Mus musculus [30] = assay: The compound was evaluated for the analgesic activity by tail-flick test after icv administration of compound in mouse; value ranges from 6.1-11.4; format: functional
Mus musculus [31] = assay: The compound was evaluated for the analgesic activity by tail-flick test after subcutaneous administration of compound in mouse; value ranges from 0.21-1.06; format: functional; details: sc
Mus musculus [32] = assay: The compound was evaluated for the analgesic activity by tail-flick test after icv administration of compound in mouse; value ranges from 2550-4200; format: functional
Mus musculus [33] = species: Mus musculus; assay: animal or person; details: Tail, sc

Structure (SMILES) | Relative potency (Mus musculus [1]) | Relative potency [2] | IC50 (Mu-type opioid receptor) | IC50 [3] | Relative potency (Mus musculus [4]) | other results
CC(NC(=O)[C@H](Cc1ccccc1)NC(=O)[C@H](CC[S+](C)[O-])NC(=O)[C@@H](N)Cc1ccc(O)cc1)C(N)=O (stereo not given in full) (H-Y[Met(O)]F[ξA]-NH2) | 93 | 0.24 | 17 nM | > 10000 nM | 2.5 | ED50 (Mus musculus [5]): 4.38 µmol/kg; ED50 (Mus musculus [6]): 33 pmol/mouse
COC(=O)CN(C)C(=O)[C@H](Cc1ccccc1)NC(=O)[C@H](CC[S+](C)[O-])NC(=O)[C@H](Cc1ccc(O)cc1)N=C(N)N (stereo not given in full) | 81 | 0.17 | 23 nM | > 10000 nM | 14.4 | ED50 (Mus musculus [7]): 0.75 µmol/kg; ED50 (Mus musculus [8]): 38.1 pmol/mouse
COC(=O)CNC(=O)[C@H](Cc1ccccc1)NC(=O)[C@H](CC[S+](C)[O-])NC(=O)[C@H](Cc1ccc(O)cc1)N=C(N)N (stereo not given in full) | – | – | 23.5 nM | > 10000 nM | – | ED50 (Mus musculus [9]): 15.5 pmol/mouse; ED50 (Mus musculus [10]): 2.39 µmol/kg
CN(CC(N)=O)C(=O)[C@H](Cc1ccccc1)NC(=O)[C@H](CC[S+](C)[O-])NC(=O)[C@@H](N)Cc1ccc(O)cc1 (stereo not given in full) (H-Y[Met(O)]F[Sar]-NH2) | 561 | 0.67 | 6 nM | > 10000 nM | 22.5 | ED50 (Mus musculus [11]): 5.5 pmol/mouse; ED50 (Mus musculus [12]): 0.48 µmol/kg
COC(=O)CN(C)C(=O)[C@H](Cc1ccccc1)NC(=O)[C@H](CC[S+](C)[O-])NC(=O)[C@@H](N)Cc1ccc(O)cc1 (stereo not given in full) (H-Y[Met(O)]F[Sar]-OMe) | 64 | 0.67 | 6 nM | > 10000 nM | 2.7 | ED50 (Mus musculus [13]): 47.9 pmol/mouse; ED50 (Mus musculus [14]): 4.05 µmol/kg
C[C@@H](NC(=O)[C@@H](N)Cc1ccc(O)cc1)C(=O)N[C@@H](Cc1ccccc1)C(=O)NCC(=O)N[C@@H](Cc1ccc(O)cc1)C(=O)N1CCC[C@H]1C(=O)N[C@@H](CO)C(N)=O [DERMORPHIN] | – | – | 5.7 nM | > 10000 nM | – | ED50 (Mus musculus [15]): 11.4 pmol/mouse
COC(=O)CNC(=O)[C@H](Cc1ccccc1)NC(=O)[C@H](CC[S+](C)[O-])NC(=O)[C@@H](N)Cc1ccc(O)cc1 (stereo not given in full) (H-Y[Met(O)]FG-OMe) | – | – | 5 nM | > 10000 nM | – | ED50 (Mus musculus [16]): 4.21 µmol/kg; ED50 (Mus musculus [17]): 10 pmol/mouse
C[S+]([O-])CC[C@H](NC(=O)[C@@H](N)Cc1ccc(O)cc1)C(=O)N[C@@H](Cc1ccccc1)C(=O)NCC(=O)O (stereo not given in full) (H-Y[Met(O)]FG-OH) | – | – | 61 nM | > 10000 nM | – | ED50 (Mus musculus [18]): 20.5 pmol/mouse; ED50 (Mus musculus [19]): 4.64 µmol/kg
C[S+]([O-])CC[C@H](NC(=O)[C@@H](N)Cc1ccc(O)cc1)C(=O)N[C@@H](Cc1ccccc1)C(=O)NCC(N)=O (stereo not given in full) (H-Y[Met(O)]FG-NH2) | – | – | 6.3 nM | > 10000 nM | – | ED50 (Mus musculus [20]): 0.66 µmol/kg; ED50 (Mus musculus [21]): 2.01 pmol/mouse
C[C@@H](NC(=O)[C@@H](N)Cc1ccc(O)cc1)C(=O)N[C@@H](Cc1ccccc1)C(=O)NCC(N)=O (H-Y[dA]FG-NH2) [listing 1 of 2 here] | 45 | – | – | – | 0.2 | ED50 (Mus musculus [22]): 60.3 µmol/kg; ED50 (Mus musculus [23]): 68.8 pmol/mouse
C[C@H](NC(=O)[C@@H](N)Cc1ccc(O)cc1)C(=O)N[C@@H](Cc1ccccc1)C(=O)NCC(N)=O (H-YAFG-NH2) | – | 0.11 | – | – | – | –
COC(=O)C(C)NC(=O)[C@H](Cc1ccccc1)NC(=O)[C@H](CC[S+](C)[O-])NC(=O)[C@@H](N)Cc1ccc(O)cc1 (stereo not given in full) (H-Y[Met(O)]F[ξA]-OMe) | – | – | 9 nM | > 10000 nM | – | ED50 (Mus musculus [24]): 18.2 pmol/mouse; ED50 (Mus musculus [25]): 5.16 µmol/kg
CN(CC(=O)O)C(=O)[C@H](Cc1ccccc1)NC(=O)[C@H](CC[S+](C)[O-])NC(=O)[C@@H](N)Cc1ccc(O)cc1 (stereo not given in full) (H-Y[Met(O)]F[Sar]-OH) | 67 | 0.05 | 77 nM | > 10000 nM | 2.3 | ED50 (Mus musculus [26]): 45.8 pmol/mouse; ED50 (Mus musculus [27]): 4.63 µmol/kg
C[S+]([O-])CC[C@H](NC(=O)[C@H](Cc1ccc(O)cc1)N=C(N)N)C(=O)N[C@@H](Cc1ccccc1)C(=O)NCC(N)=O (stereo not given in full) | – | – | 5 nM | > 10000 nM | – | ED50 (Mus musculus [28]): 2 pmol/mouse; ED50 (Mus musculus [29]): 0.53 µmol/kg
C[C@@H](NC(=O)[C@@H](N)Cc1ccc(O)cc1)C(=O)N[C@@H](Cc1ccccc1)C(=O)NCC(N)=O (H-Y[dA]FG-NH2) [listing 2 of 2 here] | – | – | 36.7 nM | > 10000 nM | – | –
CC(NC(=O)[C@H](Cc1ccccc1)NC(=O)[C@H](CC[S+](C)[O-])NC(=O)[C@@H](N)Cc1ccc(O)cc1)C(=O)O (stereo not given in full) (H-Y[Met(O)]F[ξA]-OH) | – | – | 120 nM | > 10000 nM | – | ED50 (Mus musculus [30]): 8.4 pmol/mouse; ED50 (Mus musculus [31]): 0.36 µmol/kg
CN1CC[C@]23c4c5ccc(O)c4O[C@H]2[C@@H](O)C=C[C@H]3[C@H]1C5 [MORPHINE] | – | – | – | – | – | ED50 (Mus musculus [32]): 3090 pmol/mouse; ED50 (Mus musculus [33]): 10.8 µmol/kg
